Reference: PMC5965255 (Neoplasia (New York, N.Y.), 2016)
≈ marks a conversion by molar mass, not a printed value. Values belong to the compound of their own block, whether it stands above or below them.

Tests used:
[1] = tested on: orthotopic Panc-1-luc pancreatic tumors; experiment: Antitumor activity in mice with orthotopic Panc-1-luc tumors; format: in vivo, athymic nude mice
Procedure, shortened: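 Male athymic nude mice (6-8 weeks) received ~50 μl of Panc-1-luc cells (~2 × 10^7/ml in 1:1 DMEM/Matrigel) into the pancreas under isoflurane anaesthesia. After four weeks, randomised (n = 5-7) to test compound (Tween 80/ethanol/water, 5% w/v mannitol), dFdC at molar equivalent (~0.087 […], 5% mannitol) or untreated. IP twice weekly, seven doses in total. Tumours dissected and weighed 30 days after first dose.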

[2] = Pancreatic tissue levels and biodistribution after IV injection; format: in vivo, BALB/c mice; details: mouse pancreas, IV 75 mg/kg, noncompartmental
Procedure, shortened: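 Healthy female BALB/c mice (17-20 weeks) received 75 mg/kg IV in Tween 80/ethanol/5% mannitol aqueous solution. Mice were euthanized at six time points from 5 to 300, n = 3-4 each. Pancreas was homogenized, extracted with ethyl acetate and analysed by HPLC: methanol/1% acetic acid 85:15, 1.2 ml/min, detection 300 nm.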

[3] = tested on: Panc-1-luc human pancreatic tumors implanted SC; experiment: Antitumor activity in mice with subcutaneous Panc-1-luc tumors; format: in vivo, athymic nude mice; details: IP twice a week; DHA-dFdC 50 mg/kg or molar equivalent doses
Procedure, shortened: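 Male athymic nude mice (6-8 weeks) received SC injections of 5 × 10^6 Panc-1-luc cells in DMEM/Matrigel 1:1 (v/v) in the right flank. At 5-7 mm tumours (day 5), mice were randomised into 5 groups (n = 5-6). Groups got IP test compound at 50 mg/kg or molar equivalents. The vehicle was Tween 80/ethanol/water 1:0.52:8.48 with 5% w/v mannitol (dFdC in 5% mannitol). Dosing was twice weekly, up to six times. Caliper volumes were V = ½ × L1 × L2 × L2.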

[4] = cited from earlier work
[5] = tested on: Panc-1-luc cells; details: cited from earlier work
[6] = tested on: tumor cells in culture; details: many tumor cells in culture; cited from earlier work
[7] = tested on: dFdC-sensitive cancer cell lines; details: various dFdC-sensitive cancer cell lines; cited from earlier work
[8] = Solubility of DHA-dFdC; format: physicochemical
Procedure, shortened: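 Indirect aqueous solubility used isopropyl myristate (IPM)/water partitioning. Saturated IPM solution was centrifuged (14,000 rpm, 10 min) and the supernatant measured by HPLC after methanol dilution (A1). Water was added at Vwater/VIPM 10, vortexed 5 min, left 15 min and centrifuged (14,000 rpm, 15 min). The IPM layer was re-assayed (A2) and the partition coefficient calculated from A1, A2 and the volume ratio.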

[9] = tested on: Panc-02 cells; experiment: MTT cytotoxicity assay; format: cell-based, mouse; details: Panc-02, high concentrations (10-100 μM)
Procedure, shortened: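 Cells seeded at 1500/well and left overnight at 37°C, 5% CO2. Treated with serial concentrations of test compound, dFdC, DHA or 1:1 molar dFdC+DHA (lipids in DMSO, dFdC in medium). Exposure: Panc-1-luc 24 h, Panc-02 48 h, BxPC-3 72 h. In a separate Panc-02 run, 10-100 μM for 4 h. Survival read by MTT; IC50 obtained by curve fitting.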

Compound: Cl.Nc1ccn([C@@H]2O[C@H](CO)[C@@H](O)C2(F)F)c(=O)n1 [dFdC, 2′, 2′-difluorodeoxycytidine HCl]
- Tumor growth ([1]; IP twice a week, DHA-dFdC 50 mg/kg, dFdC molar equivalent): did not show significant activity
- Cleaved lamin-A positive staining in tumors ([1]; compared with untreated mice): not different from that in mice that were left untreated
- AUC0 -∞ in pancreas [2]: 787.71 µg·min/g
- Tumor growth compared with vehicle control [3]: did not significantly inhibit the tumor growth
- Loss of dFdC by deamination ([4]; after intravenous administration): about 90%
- Administered dFdC excreted in the urine [4]: More than 99%
- Unchanged dFdC in the urine [4]: 5%
- Sensitivity of Panc-1 tumor cells [5]: resistant

Compound: CC/C=C\C/C=C\C/C=C\C/C=C\C/C=C\C/C=C\CCC(=O)O[C@@H](C(=O)O[C@H]1C[C@@]2(O)[C@@H](OC(=O)c3ccccc3)[C@@H]3[C@]4(OC(C)=O)CO[C@@H]4C[C@H](O)[C@@]3(C)C(=O)[C@H](OC(C)=O)C(=C1C)C2(C)C)[C@@H](NC(=O)c1ccccc1)c1ccccc1 [DHA-paclitaxel conjugate]
- Cytotoxicity compared with paclitaxel [6]: not more cytotoxic than paclitaxel alone

- Solubility in water ([8]; direct method): 1.38 ± 1.60 µg/mL (≈ 2.61 µM)
- Solubility in water ([8]; indirect method (IPM/water partitioning), room temperature): 1.39 ± 0.10 µg/mL (≈ 2.62 µM)
Compound: CCCCCCCCCCCCCCCCCC(=O)Nc1ccn(C2OC(CO)C(O)C2(F)F)c(=O)n1 (centres unmarked) [4-(N)-stearoyl dFdC]
- Cytotoxicity compared with dFdC [7]: not significantly more cytotoxic than dFdC

Compound: CC/C=C\C/C=C\C/C=C\C/C=C\C/C=C\C/C=C\CCC(=O)O [DHA, Cis-4,7,10,13,16,19-docosahexaenoic acid]
- Cytotoxicity after 4 hours of coincubation [9]: did not show significant cytotoxicity
- Tumor growth compared with vehicle control [3]: did not significantly inhibit the tumor growth
